{
  "source": "ChEMBL document CHEMBL4342509",
  "about": "“New 8-Nitroquinolinone Derivative Displaying Submicromolar in Vitro Activities against Both Trypanosoma brucei and cruzi” (ACS Med Chem Lett, 2020)",
  "key": {"Trypanosoma cruzi": {"tested_on": "Trypanosoma cruzi", "test": "Antitrypanosomal activity against Trypanosoma cruzi CL Brener amastigotes infected in African green monkey Vero cells assessed as reduction in parasite growth incubated for 120 hrs at 24 hrs post-infection and measured on day 6 post-infection by hemocytometer based light microscopy", "assay_type": "functional, organism-based", "in_short": "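Compounds, 2–4-fold serial dilutions over 0,1–25 µM final, applied for 120 h at 37°C. On day 6, released trypomastigotes pooled, centrifuged and counted by haemocytometer. EC50 by nonlinear regression; two experiments, triplicate wells.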"}, "[1]": {"test": "Selectivity index, ratio of CC50 for human HepG2 cells to EC50 for Trypanosoma brucei brucei trypomastigotes AnTat 1.9", "assay_type": "toxicity", "conditions": "read-out: Ratio CC50/EC50"}, "Leishmania infantum": {"tested_on": "Leishmania infantum", "test": "Antileishmanial activity against Leishmania infantum MHOM/MA/67/ITMAP-263 axenic amastigotes expressing luciferase plasmid assessed as reduction in parasite viability incubated for 48 hrs by Steady Glow reagent based luminescence assay", "assay_type": "functional, organism-based", "conditions": "MHOM/MA/67/ITMAP-263, 48 h"}, "[2]": {"test": "Half life in NMRI mouse at 25 mg/Kg, ig measured up to 24 hrs by LCMS analysis", "assay_type": "ADME", "conditions": "in vivo, po"}, "HepG2": {"tested_on": "HepG2", "test": "Cytotoxicity against human HepG2 cells assessed as reduction in cell viability incubated for 72 hrs by MTT assay", "assay_type": "cell-based", "conditions": "hepg2, 72 h"}, "[3]": {"tested_on": "Trypanosoma brucei brucei", "test": "Antitrypanosomal activity against Trypanosoma brucei brucei AnTat 1.9 trypomastigotes assessed as reduction in parasite viability incubated for 69 hrs by Alamar Blue dye based assay", "assay_type": "functional, organism-based", "conditions": "AnTat 1.9, 69 h", "in_short": "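Bloodstream AnTat 1.9 parasites grown at 37°C, 5% CO₂ in MEM with Earle's salts (Baltz-type) plus 0.5 mM mercaptoethanol, 1.5 mM L-cysteine, 0.05 mM bathocuproine sulfate and 20% heat-inactivated horse serum. EC50 from nonlinear regression, three independent experiments in duplicate.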"}, "[4]": {"test": "Electrochemical behavior of the compound assessed as redox potential corrected toward normal hydrogen electrode by cyclic voltammetry"}, "Leishmania donovani [5]": {"tested_on": "Leishmania donovani", "test": "Antileishmanial activity against wild type Leishmania donovani BOB (MHOM/SD/62/1S-CL2D) promastigotes assessed as inhibition of parasite growth incubated for 72 hrs by resazurin dye based assay", "assay_type": "functional, organism-based", "in_short": "(§1)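 LdBOB promastigotes grown at 26 °C in modified M199; NTR1- or NTR2-overexpressing lines kept under nourseothricin (100 µg/mL). Triplicate cultures seeded at 5×10^4 parasites/mL with drug for 72 h; 50 µM resazurin added, fluorescence (ex 528/em 590 nm) read after a further 4 h.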"}, "[6]": {"tested_on": "Trypanosoma brucei brucei", "test": "Selectivity index, ratio of EC50 for bloodstream form of wild type Trypanosoma brucei brucei S427 trypomastigotes to EC50 for blood stream form of Trypanosoma brucei brucei S427 trypomastigotes overexpressing NTR", "assay_type": "functional"}, "Leishmania donovani [7]": {"tested_on": "Leishmania donovani", "test": "Antileishmanial activity against Leishmania donovani BOB (MHOM/SD/62/1S-CL2D) promastigotes overexpressing NTR2 assessed as inhibition of parasite growth incubated for 72 hrs by resazurin dye based assay", "assay_type": "functional, organism-based", "in_short": "as §1"}, "[8]": {"tested_on": "Trypanosoma brucei brucei", "test": "Antitrypanosomal activity against blood stream form of Trypanosoma brucei brucei S427 trypomastigotes overexpressing NTR assessed as inhibition of parasite growth", "assay_type": "functional, organism-based"}, "[9]": {"test": "Permeability of the compound in pH 7.4 Prisma HT buffer at 100 uM incubated for 4 hrs by PAMPA-BBB assay method", "assay_type": "ADME", "conditions": "read-out: permeability"}, "[10]": {"test": "Microsomal stability in CD-1 mouse liver microsomes in presence of NADP measured up to 40 mins by LC-MS analysis", "assay_type": "ADME, Microsome", "in_short": "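Compound incubated in duplicate with female CD-1 mouse microsomes at 37°C in 50 mM phosphate pH 7.4. Cofactors: 5 mM MgCl₂, 1 mM NADP, 0.4 U/mL G6PDH and 5 mM glucose-6-phosphate. […] Propranolol reference.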"}, "Leishmania donovani [11]": {"tested_on": "Leishmania donovani", "test": "Antileishmanial activity against Leishmania donovani BOB (MHOM/SD/62/1S-CL2D) promastigotes overexpressing NTR1 assessed as inhibition of parasite growth incubated for 72 hrs by resazurin dye based assay", "assay_type": "functional, organism-based", "in_short": "as §1"}, "[12]": {"tested_on": "Trypanosoma brucei brucei", "test": "Antitrypanosomal activity against bloodstream form of wild type Trypanosoma brucei brucei S427 trypomastigotes assessed as inhibition of parasite growth", "assay_type": "functional, organism-based"}},
  "data": [
    {"smiles": "CSc1ccc(OCc2ncc([N+](=O)[O-])n2C)cc1", "note": "[FEXINIDAZOLE]", "values": [
      {"measurement": "EC50", "setting": "Trypanosoma cruzi", "result": 3, "unit": "µM"},
      {"measurement": "selectivity ratio", "setting": "[1]", "result": "> 500"},
      {"measurement": "EC50", "setting": "Leishmania infantum", "result": 3.4, "unit": "µM"},
      {"measurement": "half-life", "setting": "[2]", "result": 48, "unit": "min"},
      {"measurement": "CC50", "setting": "HepG2", "result": "> 200", "unit": "µM"},
      {"measurement": "EC50", "setting": "[3]", "result": 0.4, "unit": "µM"}
    ]},
    {"smiles": "O=c1[nH]c2c([N+](=O)[O-])cc(Cl)cc2cc1Cl", "values": [
      {"measurement": "selectivity ratio", "setting": "[1]", "result": 243},
      {"measurement": "Activity", "setting": "[4]", "result": -0.37, "unit": "V"},
      {"measurement": "EC50", "setting": "Leishmania infantum", "result": 6.2, "unit": "µM"},
      {"measurement": "CC50", "setting": "HepG2", "result": 24.3, "unit": "µM"},
      {"measurement": "EC50", "setting": "[3]", "result": 0.1, "unit": "µM"}
    ]},
    {"smiles": "O=c1[nH]c2ccc(C(F)(F)F)cc2cc1Cl", "values": [
      {"measurement": "EC50", "setting": "Leishmania infantum", "result": "> 100", "unit": "µM"},
      {"measurement": "CC50", "setting": "HepG2", "result": "> 100", "unit": "µM"},
      {"measurement": "EC50", "setting": "[3]", "result": "> 50", "unit": "µM"}
    ]},
    {"smiles": "Cc1ccc(C(=O)Nc2ccc(S(=O)(=O)O)c3cc(S(=O)(=O)O)cc(S(=O)(=O)O)c23)cc1NC(=O)c1cccc(NC(=O)Nc2cccc(C(=O)Nc3cc(C(=O)Nc4ccc(S(=O)(=O)O)c5cc(S(=O)(=O)O)cc(S(=O)(=O)O)c45)ccc3C)c2)c1", "note": "[SURAMIN]", "values": [
      {"measurement": "selectivity ratio", "setting": "[1]", "result": "> 3330"},
      {"measurement": "CC50", "setting": "HepG2", "result": "> 100", "unit": "µM"},
      {"measurement": "EC50", "setting": "[3]", "result": 0.03, "unit": "µM"}
    ]},
    {"smiles": "O=C(Cn1ccnc1[N+](=O)[O-])NCc1ccccc1", "note": "[BENZNIDAZOLE]", "values": [
      {"measurement": "EC50", "setting": "Trypanosoma cruzi", "result": 0.5, "unit": "µM"}
    ]},
    {"smiles": "O=C(O)c1ccc(-c2cc3cc(Br)cc([N+](=O)[O-])c3[nH]c2=O)cc1", "values": [
      {"measurement": "selectivity ratio", "setting": "[1]", "result": 302},
      {"measurement": "Activity", "setting": "[4]", "result": -0.4, "unit": "V"},
      {"measurement": "EC50", "setting": "Leishmania donovani [5]", "result": 2, "unit": "µM"},
      {"measurement": "Ratio EC50", "setting": "[6]", "result": 40},
      {"measurement": "EC50", "setting": "Leishmania donovani [7]", "result": 2.1, "unit": "µM"},
      {"measurement": "EC50", "setting": "[8]", "result": 0.1, "unit": "µM"},
      {"measurement": "Papp at 4 h, 100 µM", "setting": "[9]", "result": 1.27, "unit": "×10⁻⁶ cm/s"},
      {"measurement": "EC50", "setting": "Leishmania infantum", "result": 8, "unit": "µM"},
      {"measurement": "CC50", "setting": "HepG2", "result": 60.4, "unit": "µM"},
      {"measurement": "t1/2", "setting": "[10]", "result": "> 40", "unit": "min"},
      {"measurement": "EC50", "setting": "[3]", "result": 0.2, "unit": "µM"},
      {"measurement": "EC50", "setting": "Leishmania donovani [11]", "result": 1.3, "unit": "µM"},
      {"measurement": "EC50", "setting": "[12]", "result": 4, "unit": "µM"}
    ]},
    {"smiles": "O=c1[nH]c2c([N+](=O)[O-])cccc2cc1Br", "values": [
      {"measurement": "selectivity ratio", "setting": "[1]", "result": 48},
      {"measurement": "Activity", "setting": "[4]", "result": -0.45, "unit": "V"},
      {"measurement": "EC50", "setting": "Leishmania donovani [5]", "result": 5.9, "unit": "µM"},
      {"measurement": "EC50", "setting": "Leishmania donovani [7]", "result": 4.6, "unit": "µM"},
      {"measurement": "EC50", "setting": "[8]", "result": 3.9, "unit": "µM"},
      {"measurement": "EC50", "setting": "Leishmania donovani [11]", "result": 0.47, "unit": "µM"},
      {"measurement": "EC50", "setting": "[12]", "result": 17.7, "unit": "µM"}
    ]},
    {"smiles": "O=c1[nH]c2ccc(C(F)(F)F)cc2cc1Br", "values": [
      {"measurement": "EC50", "setting": "Leishmania infantum", "result": "> 100", "unit": "µM"},
      {"measurement": "CC50", "setting": "HepG2", "result": "> 100", "unit": "µM"},
      {"measurement": "EC50", "setting": "[3]", "result": "> 50", "unit": "µM"}
    ]},
    {"smiles": "O=c1ccc2cc(Br)cc([N+](=O)[O-])c2[nH]1", "values": [
      {"measurement": "selectivity ratio", "setting": "[1]", "result": 399},
      {"measurement": "Activity", "setting": "[4]", "result": -0.4, "unit": "V"},
      {"measurement": "EC50", "setting": "Leishmania infantum", "result": 11.6, "unit": "µM"},
      {"measurement": "CC50", "setting": "HepG2", "result": 27.9, "unit": "µM"},
      {"measurement": "EC50", "setting": "[3]", "result": 0.07, "unit": "µM"}
    ]},
    {"smiles": "O=c1[nH]c2c([N+](=O)[O-])cc(C(F)(F)F)cc2cc1Cl", "values": [
      {"measurement": "selectivity ratio", "setting": "[1]", "result": 55},
      {"measurement": "EC50", "setting": "Leishmania infantum", "result": 9.2, "unit": "µM"},
      {"measurement": "CC50", "setting": "HepG2", "result": 31.4, "unit": "µM"},
      {"measurement": "EC50", "setting": "[3]", "result": 0.57, "unit": "µM"}
    ]},
    {"smiles": "CCCCCCCCCCCCCCCCOP(=O)([O-])OCC[N+](C)(C)C", "note": "[MILTEFOSINE]", "values": [
      {"measurement": "EC50", "setting": "Leishmania infantum", "result": 0.8, "unit": "µM"}
    ]},
    {"smiles": "C[C@@H]1[C@H](O)[C@@H](C)/C=C/C=C/C=C/C=C/C=C/C=C/C=C/[C@H](O[C@@H]2O[C@H](C)[C@@H](O)[C@H](N)[C@@H]2O)C[C@@H]2O[C@](O)(C[C@@H](O)C[C@@H](O)[C@H](O)CC[C@@H](O)C[C@@H](O)CC(=O)O[C@H]1C)C[C@H](O)[C@H]2C(=O)O", "note": "[AMPHOTERICIN B]", "values": [
      {"measurement": "EC50", "setting": "Leishmania infantum", "result": 0.06, "unit": "µM"}
    ]}
  ]
}
